Reference: ChEMBL document CHEMBL1124180, “Asymmetric synthesis and properties of the enantiomers of the antibacterial agent 7-(3-aminopyrrolidin-1-yl)-1-(2,4-difluorophenyl)-1,4-dihydro-6- fluoro-4-oxo-1,8-naphthyridine-3-carboxylic acid hydrochloride” (J Med Chem, 1988)

How the values were obtained:
[1] = tested on: Acinetobacter sp.; test: In vitro activity against Acinetobacter sp.(CMX 669).; format: functional
Procedure, shortened: (§1)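 MIC determined by agar dilution on brain-heart infusion agar under aerobic conditions.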

[2] = tested on: Mus musculus; test: In vivo activity against Escherichia coli Juhl(100X LD50), when administered sc( each compound tested at 3 doses with 10 animals); format: functional
Procedure, shortened: (§2)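 Mice were challenged intraperitoneally with the organism. The compound was given subcutaneously as a total dose split into equal portions at 1 and 5 h post-infection. Three doses were used, with 10 animals per dose.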

[3] = Solubility in aqueous media 0.15 N sulfate, pH 5.4; format: physicochemical; details: read-out: S
[4] = Solubility in aqueous media 0.15Nacetate, pH 6.1; format: physicochemical; details: 0.15 N acetate, read-out: S
[5] = Solubility in aqueous media 0.1 N chloride, pH 6.5; format: physicochemical; details: read-out: S
[6] = tested on: Klebsiella aerogenes; test: In vitro activity againsT Enterobacter aerogenes (ATCC 13048).; format: functional; procedure, shortened: as §1
[7] = tested on: Escherichia coli; test: In vitro activity against Escherichia coli Juhl; format: functional
Procedure, shortened: (§3)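 MIC for aerobic bacteria, measured on brain-heart infusion agar.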

[8] = tested on: Streptococcus equinus; test: In vitro activity against Streptococcus bovis (A5169).; format: functional; procedure, shortened: as §1
[9] = Solubility in aqueous media urine, pH 5.1; format: physicochemical; details: read-out: S
[10] = tested on: Pseudomonas aeruginosa; test: In vitro activity against Pseudomonas aeruginosa (A5007).; format: functional; procedure, shortened: as §1
[11] = tested on: Burkholderia cepacia; test: In vitro activity against Pseudomonas cepacia (296I); format: functional; procedure, shortened: as §1
[12] = tested on: Staphylococcus aureus; test: In vitro activity against Staphylococcus aureus(CMX 686B); format: functional; procedure, shortened: as §1
[13] = Solubility in aqueous media 0.15 N phosphate, pH 5.6; format: physicochemical; details: read-out: S
[14] = tested on: Escherichia coli; test: In vitro activity against Escherichia coli (DC-2); format: functional; procedure, shortened: as §3
[15] = tested on: Staphylococcus aureus; test: In vitro activity against Staphylococcus aureus(ATCC 6538P); format: functional; procedure, shortened: as §1
[16] = tested on: Klebsiella pneumoniae; test: In vitro activity against Klebsiella pneumoniae (ATCC 8045).; format: functional; procedure, shortened: as §1
[17] = Solubility in aqueous media urine, pH 7.0; format: physicochemical; details: read-out: S
[18] = tested on: Streptococcus agalactiae; test: In vitro activity against Streptococcus agalactiae (CMX 508).; format: functional; procedure, shortened: as §1
[19] = tested on: Escherichia coli; test: In vitro activity against Escherichia coli (H560); format: functional; procedure, shortened: as §3
[20] = tested on: Pseudomonas aeruginosa; test: In vitro activity against Pseudomonas aeruginosa (BMH10); format: functional; procedure, shortened: as §1
[21] = Solubility in aqueous media urine, pH 5.7; format: physicochemical; details: read-out: S
[22] = tested on: Streptococcus pyogenes; test: In vitro activity against Streptococcus pyogenes(930 CONST).; format: functional; procedure, shortened: as §1
[23] = tested on: Staphylococcus aureus; test: In vitro activity against Staphylococcus aureus(CMX 553); format: functional; procedure, shortened: as §1
[24] = tested on: Staphylococcus aureus; test: In vitro activity against Staphylococcus aureus(45); format: functional; procedure, shortened: as §1
[25] = tested on: Mus musculus; test: In vivo activity against Pseudomonas aeruginosa A5007 (100X LD50), administered sc ( each compound tested at 3 doses with 10 animals); format: functional; procedure, shortened: as §2
[26] = tested on: Streptococcus pyogenes; test: In vitro activity against Streptococcus pyogenes (EES61); format: functional; procedure, shortened: as §1
[27] = tested on: Mus musculus; test: In vivo activity against Escherichia coli Juhl(100X LD50), when administered po( each compound tested at 3 doses with 10 animals); format: functional
Procedure, shortened: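 Mice were challenged intraperitoneally with the organism. The compound was given orally as a total dose split into equal portions at 1 and 5 h post-infection. Three doses were used, with 10 animals per dose.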

[28] = tested on: Mus musculus; test: In vivo activity against Pseudomonas aeruginosa A5007 (100X LD50), administered sc( each compound tested at 3 doses with 10 animals); format: functional; procedure, shortened: as §2
[29] = Solubility in aqueous media urine, pH 6.3; format: physicochemical; details: read-out: S
[30] = tested on: Enterococcus faecium; test: In vitro activity against Enterococcus faecium (ATCC 8043).; format: functional; procedure, shortened: as §1
[31] = tested on: Streptococcus pyogenes; test: In vitro activity against Streptococcus pyogenes (2548 INDUC).; format: functional; procedure, shortened: as §1
[32] = Solubility in aqueous media Ringer's buffer,pH7.4; format: physicochemical; details: pH 7.4
[33] = tested on: Staphylococcus epidermidis; test: In vitro activity against Staphylococcus epidermidis (3519); format: functional; procedure, shortened: as §1
[34] = tested on: Staphylococcus aureus; test: In vitro activity against Staphylococcus aureus (A5177); format: functional; procedure, shortened: as §1
[35] = tested on: Escherichia coli; test: In vitro activity against Escherichia coli (KNK437); format: functional; procedure, shortened: as §3
[36] = tested on: Micrococcus luteus; test: In vitro activity against Micrococcus luteus (ATCC 4698); format: functional; procedure, shortened: as §1
[37] = tested on: Staphylococcus aureus; test: In vitro activity against Staphylococcus aureus(CMX 503A); format: functional; procedure, shortened: as §1
[38] = tested on: Pseudomonas aeruginosa; test: In vitro activity against Pseudomonas aeruginosa (K799/WT).; format: functional; procedure, shortened: as §1
[39] = tested on: Escherichia coli; test: In vitro activity against Escherichia coli (SS).; format: functional; procedure, shortened: as §3
[40] = tested on: Staphylococcus aureus; test: In vitro activity against Staphylococcus aureus(45 RAR2); format: functional; procedure, shortened: as §1
[41] = tested on: Micrococcus luteus; test: In vitro activity against Micrococcus luteus (ATCC 9341); format: functional; procedure, shortened: as §1
[42] = tested on: Providencia stuartii; test: In vitro activity against Providencia stuartii (CMX 640); format: functional; procedure, shortened: as §1

## Cl.NC1CCN(c2nc3c(cc2F)c(=O)c(C(=O)O)cn3-c2ccc(F)cc2F)C1 (configuration not stated)
[1]
  MIC: 0.05 µg/mL
[2]
  ED50: 0.2 mg/kg
[3]
  solubility: 6.5 µg/mL
[4]
  solubility: 1.7 µg/mL
[5]
  solubility: 1.2 µg/mL
[6]
  MIC: 0.1 µg/mL
[7]
  MIC: 0.02 µg/mL
[8]
  MIC: 0.2 µg/mL
[9]
  solubility: 23.5 µg/mL
[10]
  MIC: 0.2 µg/mL
[11]
  MIC: 6.2 µg/mL
[12]
  MIC: 0.05 µg/mL
[13]
  solubility: 1.8 µg/mL
[14]
  MIC: 0.2 µg/mL
[15]
  MIC: 0.02 µg/mL
[16]
  MIC: 0.02 µg/mL
[17]
  solubility: 12.2 µg/mL
[18]
  MIC: 0.39 µg/mL
[19]
  MIC: 0.02 µg/mL
[20]
  MIC: 0.1 µg/mL
[21]
  solubility: 16.3 µg/mL
[22]
  MIC: 0.2 µg/mL
[23]
  MIC: 0.05 µg/mL
[24]
  MIC: 0.1 µg/mL
[25]
  ED50: 0.4 mg/kg
[26]
  MIC: 0.2 µg/mL
[27]
  ED50: 1.2 mg/kg
[28]
  ED50: > 25 mg/kg
[29]
  solubility: 12.7 µg/mL
[30]
  MIC: 0.2 µg/mL
[31]
  MIC: 0.2 µg/mL
[32]
  solubility: 8 µg/mL
[33]
  MIC: 0.05 µg/mL
[34]
  MIC: 0.05 µg/mL
[35]
  MIC: 0.02 µg/mL
[36]
  MIC: 0.78 µg/mL
[37]
  MIC: 0.05 µg/mL
[38]
  MIC: 0.1 µg/mL
[39]
  MIC: 0.01 µg/mL
[40]
  MIC: 0.1 µg/mL
[41]
  MIC: 1.56 µg/mL
[42]
  MIC: 1.56 µg/mL
